Results published in ChEMBL document CHEMBL4049421, “Design, Synthesis, and Pharmacological Characterization of N-(4-(2 (6,7-Dimethoxy-3,4-dihydroisoquinolin-2(1H)yl)ethyl)phenyl)quinazolin-4-amine Derivatives: Novel Inhibitors Reversing P-Glycoprotein-Mediated Multidrug Resistance” (J Med Chem, 2017).
pIC50: −log10 of the molar value. Active and inactive are the calls of the source. The calls are words filed in the database; no cut-off is given here.

Tests used:
K562 [1] = assay: Cytotoxicity against human K562 cells assessed as reduction in cell viability after 48 hrs by MTT assay; format: functional, cell-based; conditions: K562, 48 h
Summary of the method: (§1)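 MTT assay on HUVEC, K562 or K562/A02 cells seeded at 1×10^4 cells per well, using serial compound concentrations. Formazan was dissolved in DMSO and read at 490 nm. IC50 was obtained from log dose–response curves, mean ± SD of three independent tests.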

K562 [2] = assay: Antiproliferative activity against human K562 cells assessed as cell viability at 5.0 uM after 48 hrs by MTT assay (reference value: >99%); format: functional; conditions: K562, 48 h, read-out: Activity
HUVEC = assay: Cytotoxicity against HUVEC assessed as reduction in cell viability after 48 hrs by MTT assay; format: cell-based; conditions: Homo sapiens; summary of the method: as §1
[3] = Elimination half life in Sprague-Dawley rat at 10 mg/kg, iv by LC-MS/MS analysis; format: ADME, organism-based; conditions: in vivo, read-out: beta t1/2 (converted)
K562/A02 [4] = assay: Cytotoxicity against human K562/A02 cells assessed as reduction in cell viability after 48 hrs by MTT assay; format: functional, cell-based; conditions: K562/A02, 48 h; summary of the method: as §1
K562/A02 [5] = assay: Antiproliferative activity against human K562/A02 cells assessed as cell viability at 5.0 uM after 48 hrs by MTT assay (reference value: >99%); format: functional; conditions: K562/A02, 48 h, read-out: Activity
[6] = Selective ratio of IC50 for human K562/A02 cells to IC50 for human K562 cells; format: functional
[7] = Cytotoxicity against human K562 cells assessed as cell viability at 1.0 uM after 48 hrs by MTT assay (reference value: >99%); format: cell-based; conditions: read-out: Activity
Homo sapiens [8] = species on record: Homo sapiens; assay: Inhibition of P-gp in human K562/A02 cells assessed as potentiation of doxorubicin-induced cytotoxicity by measuring fold reduction in doxorubicin IC50 at 1.0 uM after 48 hrs by MTT assay relative to doxorubicin alone; format: cell-based
Summary of the method: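 K562/A02 cells (1×10^4 cells per well) were exposed to a DOX concentration series, alone or with modulator at 1.0 μM, for 48 h. Viability was read by MTT at 490 nm. Reversal fold = DOX IC50 without inhibitor / DOX IC50 with inhibitor, mean ± SD of three tests.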

[9] = Cytotoxicity against human K562/A02 cells assessed as cell viability at 1.0 uM after 48 hrs by MTT assay (reference value: >99%); format: cell-based; conditions: read-out: Activity
[10] = Inhibition of CYP3A4 in rat liver microsomes assessed as decrease in 6beta-OH testosterone levels using testosterone as substrate by HPLC analysis; format: ADME
Summary of the method: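 Rat liver microsomes were isolated by differential centrifugation, with protein measured by Bradford assay. They were incubated with testosterone, without or with inhibitor at 2.5, 5.0, 10.0, 20.0 and 40.0 μM; ketoconazole was the reference inhibitor. 6β-OH testosterone was quantified by C18 reverse-phase HPLC (water/acetonitrile gradient, 35 °C, 1.0 mL/min, UV 254 nm). Mean ± SD, three independent experiments.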

Homo sapiens [11] = species on record: Homo sapiens; assay: Inhibition of ATPase activity in human P-gp membrane fraction at 0.5 uM in presence of ATP after 1 hr by luciferase […]; format: cell membranes
Summary of the method: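 Human P-gp membrane fraction (~25 μg) was incubated with compound at 0.5, 5.0 or 50.0 μM in 0.5% DMSO, with a 100 μM sodium vanadate reference. Reaction was started with 5.0 mM MgATP, 1 h at 37 °C. Remaining ATP was read by luciferase luminescence after 20 min at room temperature, relative to vanadate. n = 3.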

Rattus norvegicus = assay: Effect on plasma concentration of doxorubicin in Sprague-Dawley rat at 5 mg/kg, iv co-administered with doxorubicin measured after 8 hrs by LC-MS/MS analysis; format: ADME, organism-based; conditions: in vivo
Summary of the method: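 Male SD rats received DOX 10 mg/kg i.v. alone or with modulator 5 mg/kg i.v. Orbital blood was taken at 5 min to 8 h. Plasma DOX was measured by LC-MS/MS with DNR (0.5 μg/mL) as internal standard. Mean ± SD, n = 3.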

Homo sapiens [12] = species on record: Homo sapiens; assay: Inhibition of P-gp in human K562/A02 cells assessed as accumulation of doxorubicin at 0.1 uM to 5.0 uM after 150 mins by fluorescence spectrophotometric analysis; format: cell-based
Summary of the method: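 K562/A02 cells (4×10^5) were incubated 150 min at 37 °C with 20.0 μM DOX plus modulator at various concentrations, with 0.1% DMSO as negative control. Cells were washed with cold PBS and lysed in HCl/Triton X-100/isopropanol. DOX fluorescence was read at ex 460 / em 587 nm. Mean ± SD, n = 3.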

Homo sapiens [13] = species on record: Homo sapiens; assay: Inhibition of P-gp mediated efflux in human K562/A02 cells assessed as intracellular Rh123 accumulation at 1.0 uM measure up to 90 mins by flow cytometric analysis; format: cell-based
Summary of the method: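 K562/A02 cells were loaded with 5 μM Rh123 for 90 min at 37 °C and washed three times. They were then incubated with or without modulator at 37 °C for 5, 10, 25, 30, 60 and 90 min. Retained Rh123 MFI per 10000 cells was measured by flow cytometry. 0.1% DMSO negative control, n = 3.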

[14] = Cytotoxicity against human K562/A02 cells assessed as cell viability at 5.0 uM after 48 hrs by MTT assay (reference value: >99%); format: cell-based; conditions: read-out: Activity
in vitro = conditions: human, K562 cells
Homo sapiens [15] = species on record: Homo sapiens; conditions: 5 uM
Homo sapiens [16] = species on record: Homo sapiens; conditions: 5.0 uM
Homo sapiens [17] = species on record: Homo sapiens; conditions: 5 uM; remark: listed apart in the source

Structure (SMILES)	viability at 48 h, 1 µM [7]	fold change (FC) (Homo sapiens [8])	viability at 48 h, 1 µM [9]	also measured
COc1cccc2c1C(=O)c1c(O)c3c(c(O)c1C2=O)C[C@@](O)(C(=O)CO)C[C@@H]3O[C@H]1C[C@H](N)[C@H](O)[C@H](C)O1 [DOXORUBICIN]	–	–	–	pIC50 (K562 [1]): 6.21; viability at 5 µM (K562 [2]): 8.8%; pIC50 (HUVEC): 5.06; half-life [3]: 1.6 h; pIC50 (K562/A02 [4]): 4.05; viability at 5 µM (K562/A02 [5]): 96.4%; Ratio IC50 [6]: 144.8
COc1cc2c(cc1OC)CN(CCc1ccc(Nc3nc(-c4ccccc4)nc4cc(Cl)ccc34)cc1)CC2	> 99%	8.2	95.3%	–
COc1cc2c(cc1OC)CN(CCc1ccc(Nc3nc(-c4ccccc4)nc4ccccc34)cc1)CC2	98.7%	7.7	> 99%	–
COc1cc2c(cc1OC)CN(CCc1ccc(Nc3nc(-c4ccc5ccccc5n4)nc4ccccc34)cc1)CC2	> 99%	2.6	92.1%	–
COc1cc2c(cc1OC)CN(CCc1ccc(Nc3nc(-c4cccc(C)c4)nc4ccccc34)cc1)CC2	92.9%	8.9	92.1%	–
CC(=O)N1CCN(c2ccc(OCC3COC(Cn4ccnc4)(c4ccc(Cl)cc4Cl)O3)cc2)CC1 (configuration not stated) [KETOCONAZOLE]	–	–	–	inhibition (INH) [10]: Dose-dependent effect
COc1cc2c(cc1OC)CN(CCc1ccc(Nc3nc(-c4ccccc4)nc4cc(OC)c(OC)cc34)cc1)CC2	> 99%	10.1	97.3%	–
COc1cc2c(cc1OC)CN(CCc1ccc(Nc3nc(-c4ccc(Cl)cc4)nc4ccccc34)cc1)CC2	> 99%	6	> 99%	–
COc1ccc(-c2nc(Nc3ccc(CCN4CCc5cc(OC)c(OC)cc5C4)cc3)c3ccccc3n2)cc1OC	95.1%	17.2	> 99%	–
COc1ccc(-c2nc(Nc3ccc(CCN4CCc5cc(OC)c(OC)cc5C4)cc3)c3ccccc3n2)cc1	> 99%	7.9	85.2%	–
COc1cc2c(cc1OC)CN(CCc1ccc(Nc3nc(-c4ccc(C(C)(C)C)cc4)nc4ccccc34)cc1)CC2	> 99%	1.9	91.3%	–
COc1cc2c(cc1OC)CN(CCc1ccc(Nc3nc(-c4ccccc4OC)nc4ccccc34)cc1)CC2	> 99%	10.9	> 99%	–
COc1cccc(-c2nc(Nc3ccc(CCN4CCc5cc(OC)c(OC)cc5C4)cc3)c3ccccc3n2)c1	> 99%	14.6	> 99%	–
COc1ccc(C(=O)Nc2ccccc2C(=O)Nc2ccc(CCN3CCc4cc(OC)c(OC)cc4C3)cc2)cc1OC	97.5%	18.6	> 99%	inhibition (Homo sapiens [11]): Active; Activity (Rattus norvegicus): Non-Toxic; inhibition (Homo sapiens [12]): Active; inhibition (Homo sapiens [13]): Active
COc1ccc(CCN(C)CCCC(C#N)(c2ccc(OC)c(OC)c2)C(C)C)cc1OC (configuration not stated)	–	–	–	viability at 48 h, 5 µM [14]: 88.3%; viability at 48 h, 5 µM (in vitro): > 99%; Activity (Rattus norvegicus): Toxic; inhibition (Homo sapiens [15]): inactive; inhibition (Homo sapiens [16]): Active; inhibition (Homo sapiens [17]): Active
COc1cc2c(cc1OC)CN(CCc1ccc(Nc3nc(-c4cccnc4)nc4ccccc34)cc1)CC2	> 99%	5.9	97.9%	–
COc1cc2c(cc1OC)CN(CCc1ccc(Nc3nc(-c4ccc(F)cc4)nc4ccccc34)cc1)CC2	> 99%	3.3	> 99%	–
COc1cc2c(cc1OC)CN(CCc1ccc(Nc3nc(-c4ccc([N+](=O)[O-])cc4)nc4ccccc34)cc1)CC2	94.7%	3	> 99%	–
COc1cc2c(cc1OC)CN(CCc1ccc(Nc3nc(-c4ccc5c(c4)OCO5)nc4ccccc34)cc1)CC2	91.4%	15.5	89.2%	–
COc1cc2c(cc1OC)CN(CCc1ccc(Nc3nc(-c4ccc(C)cc4)nc4ccccc34)cc1)CC2	93.4%	7.5	94.2%	–
COc1cc2c(cc1OC)CN(CCc1ccc(Nc3nc(-c4cccc([N+](=O)[O-])c4)nc4ccccc34)cc1)CC2	> 99%	13.4	> 99%	–
